Laboratory results: ChEMBL document CHEMBL4368933, “Structure-activity relationship of leucyladenylate sulfamate analogues as leucyl-tRNA synthetase (LRS)-targeting inhibitors of Mammalian target of rapamycin complex 1 (mTORC1)” (Bioorg Med Chem, 2019)
Calls of active or inactive are those of the source. The rule behind the calls is not given here.

Key:
[1] = target: Leucine--tRNA ligase, cytoplasmic (Homo sapiens) (UniProt Q9P2J5); assay: Inhibition of Leucyl-tRNA synthetase-mediated mTORC1 signaling activation in human HEK293 cells assessed as reduction in leucine-induced S6K phosphorylation at 200 uM preincubated for 50 mins followed by leucine-stimulation and measured after 10 mins by Western blot analysis; type: cell-based
Chain of Leucine--tRNA ligase, cytoplasmic (Homo sapiens) (Q9P2J5 whole entry, looked up): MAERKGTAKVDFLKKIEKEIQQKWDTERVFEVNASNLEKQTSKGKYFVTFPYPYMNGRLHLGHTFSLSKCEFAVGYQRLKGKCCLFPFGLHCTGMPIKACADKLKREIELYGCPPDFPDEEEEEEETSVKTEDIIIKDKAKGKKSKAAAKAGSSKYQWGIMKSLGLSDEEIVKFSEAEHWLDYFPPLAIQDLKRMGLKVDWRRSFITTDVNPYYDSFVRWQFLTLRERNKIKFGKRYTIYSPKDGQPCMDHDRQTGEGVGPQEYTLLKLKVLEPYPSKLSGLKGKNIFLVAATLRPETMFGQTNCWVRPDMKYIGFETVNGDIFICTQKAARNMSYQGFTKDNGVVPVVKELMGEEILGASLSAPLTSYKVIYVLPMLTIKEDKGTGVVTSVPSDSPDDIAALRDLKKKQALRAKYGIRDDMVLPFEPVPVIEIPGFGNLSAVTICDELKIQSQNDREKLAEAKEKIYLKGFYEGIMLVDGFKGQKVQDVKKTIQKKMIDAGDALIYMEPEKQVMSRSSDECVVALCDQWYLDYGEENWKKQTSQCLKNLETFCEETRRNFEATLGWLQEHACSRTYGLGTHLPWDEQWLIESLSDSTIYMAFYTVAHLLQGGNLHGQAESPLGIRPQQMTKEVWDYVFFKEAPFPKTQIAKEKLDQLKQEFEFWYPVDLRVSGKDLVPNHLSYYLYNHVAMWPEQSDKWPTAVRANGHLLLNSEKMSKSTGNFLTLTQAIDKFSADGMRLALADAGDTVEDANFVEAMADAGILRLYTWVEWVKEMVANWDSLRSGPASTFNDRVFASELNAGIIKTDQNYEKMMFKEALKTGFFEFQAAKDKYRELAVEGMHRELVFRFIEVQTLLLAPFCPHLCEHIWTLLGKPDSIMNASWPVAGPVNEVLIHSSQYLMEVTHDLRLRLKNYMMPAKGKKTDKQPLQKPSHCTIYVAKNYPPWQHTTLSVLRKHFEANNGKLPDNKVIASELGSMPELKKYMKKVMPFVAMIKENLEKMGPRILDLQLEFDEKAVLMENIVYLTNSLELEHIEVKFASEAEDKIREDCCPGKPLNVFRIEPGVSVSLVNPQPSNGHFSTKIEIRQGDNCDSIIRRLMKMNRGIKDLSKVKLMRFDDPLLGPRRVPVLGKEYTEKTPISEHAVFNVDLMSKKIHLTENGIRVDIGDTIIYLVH
Method in brief: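 HEK293 cells pretreated with test agent at a fixed 200 µM, alongside rapamycin (100 nM) and leucinol (800 µM) as references. mTORC1 then activated by adding leucine for 10 min. S6K phosphorylation read by Western blot.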

mTORC2 (Homo sapiens) = mTORC2 (Homo sapiens) (UniProt P42345+Q6R327+Q9BVC4+Q9BPZ7); assay: Inhibition of mTORC2 signaling in human HEK293 cells assessed as reduction in leucine-induced AKT phosphorylation at 200 uM preincubated for 50 mins followed by leucine-stimulation and measured after 10 mins by Western blot analysis; type: cell-based
HEK293 = assay: Effect on leucine-induced AKT levels in human HEK293 cells at 200 uM preincubated for 50 mins followed by leucine-stimulation and measured after 10 mins by Western blot analysis; type: functional, cell-based
A549 = assay: Antiproliferative activity against human A549 cells after 72 hrs by SRB assay; type: functional, cell-based; conditions: A549, 72 h
Method in brief: (§1)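 Colorimetric growth assay with IC50 values derived; etoposide as positive control. Cell lines: A549 (lung cancer), HCT116 (colon cancer), MDA-MB-231 (breast cancer), SK-Hep-1 (liver cancer), SNU638 (stomach cancer), MRC5 (normal lung […]).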

HCT-116 = assay: Antiproliferative activity against human HCT116 cells after 72 hrs by SRB assay; type: functional, cell-based; conditions: HCT-116, 72 h; method in brief: as §1
MDA-MB-231 = assay: Antiproliferative activity against human MDA-MB-231 cells after 72 hrs by SRB assay; type: functional, cell-based; conditions: MDA-MB-231, 72 h; method in brief: as §1
SK-HEP1 = assay: Antiproliferative activity against human SKHEP1 cells after 72 hrs by SRB assay; type: functional, cell-based; conditions: SK-HEP1, 72 h; method in brief: as §1
SNU-638 = assay: Antiproliferative activity against human SNU638 cells after 72 hrs by SRB assay; type: functional, cell-based; conditions: SNU-638, 72 h; method in brief: as §1
MRC5 = assay: Antiproliferative activity against human MRC5 cells after 72 hrs by SRB assay; type: cell-based; conditions: MRC5, 72 h; method in brief: as §1
[2] = target: Leucine--tRNA ligase, cytoplasmic (Homo sapiens) (UniProt Q9P2J5); assay: Inhibition of Leucyl-tRNA synthetase-mediated mTORC1 signaling activation in human HEK293 cells assessed as reduction in leucine-induced S6K phosphorylation preincubated for 50 mins followed by leucine-stimulation and measured after 10 mins by Western blot analysis; type: cell-based
Method in brief: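 HEK293 cells pretreated at 20, 50, 100 and 200 µM. Leucine then added for 10 min to activate mTORC1. Dose dependence of leucine-induced S6K phosphorylation assessed by Western blot.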

| inhibition [1] | inhibition (mTORC2 (Homo sapiens)) | IC50 (A549) | IC50 (HCT-116) | IC50 (MDA-MB-231) | IC50 (SK-HEP1) | IC50 (SNU-638) | inhibition [2] | Compound | Activity (HEK293) | IC50 (MRC5) |
| --- | --- | --- | --- | --- | --- | --- | --- | --- | --- | --- |
| Active | inactive | – | – | – | – | – | – | CC(C)[C@@H](O)[C@H](O)C(=O)NS(=O)(=O)OC[C@H]1O[C@@H](n2cnc3c(N)nc(I)nc32)[C@H](O)[C@@H]1O | inactive | – |
| inactive | inactive | – | – | – | – | – | – | CC(C)[C@@H](O)[C@H](O)C(=O)NS(=O)(=O)OC[C@@H]1C[C@@H](O)[C@H](n2cnc3c(N)ncnc32)O1 | inactive | – |
| Active | – | 6.93 µM | 9.14 µM | 17.8 µM | 7.26 µM | 5.7 µM | – | Nc1ncnc2c1ncn2[C@@H]1O[C@H](COS(=O)(=O)NC(=O)[C@@H](O)[C@H](O)C2CC2)[C@@H](O)[C@@H]1O | – | > 20 µM |
| Active | inactive | – | – | – | – | – | – | CC(C)[C@@H](O)[C@H](O)C(=O)NS(=O)(=O)OC[C@H]1O[C@@H](n2cnc3c(N)ncnc32)[C@H](O)[C@@H]1O | inactive | – |
| Active | inactive | 5.04 µM | 6.52 µM | 6.27 µM | 5.74 µM | 4.72 µM | Dose-dependent effect | CC(C)[C@@H](O)[C@H](O)C(=O)NS(=O)(=O)OC[C@H]1O[C@@H](n2cnc3c(N)ncnc32)C[C@@H]1O | inactive | > 20 µM |
| inactive | inactive | – | – | – | – | – | – | CC(C)[C@H](O)[C@@H](O)C(=O)NS(=O)(=O)OC[C@H]1O[C@@H](n2cnc3c(N)ncnc32)[C@H](O)[C@@H]1O | inactive | – |
| Active | inactive | 1 µM | 3.47 µM | 2.61 µM | 1.76 µM | 4.5 µM | Dose-dependent effect | CC(C)C[C@H](O)C(=O)NS(=O)(=O)OC[C@H]1O[C@@H](n2cnc3c(N)ncnc32)[C@H](O)[C@@H]1O | inactive | 16.6 µM |
| inactive | inactive | – | – | – | – | – | – | CNc1ncnc2c1ncn2[C@@H]1O[C@H](COS(=O)(=O)NC(=O)[C@H](O)[C@@H](O)C(C)C)[C@@H](O)[C@H]1O | inactive | – |
